Measured values pooled from the literature.
Protocols differ between the studies behind these lines.
ADORA2A: Adenosine receptor A2a (ADORA2A, Homo sapiens, UniProt P29274)
HDAC2: Histone deacetylase 2 (HDAC2, Homo sapiens, UniProt Q92769)
HTR2A: 5-hydroxytryptamine receptor 2A (HTR2A, Homo sapiens, UniProt P28223)

| SMILES | target | read-out | mode | technique | measurement | result |
| --- | --- | --- | --- | --- | --- | --- |
| CC(C)=CCNc1ncnc2c1ncn2[C@@H]1O[C@H](CO)[C@@H](O)[C@H]1O | ADORA2A | G protein activation | agonist |  | EC50 | 6.4 µM |
| C=CCO[C@H]1O[C@H](CO)[C@@H](OP(=O)(O)O[C@H]2O[C@H](CO)[C@@H](O)[C@H](O)[C@@H]2O)[C@H](O)[C@@H]1O | CLEC4E (Homo sapiens, UniProt Q9ULY5) | binding |  | BLI | Kd | 1.59 µM |
| O=C(/C=C/c1cccc(OS(=O)(=O)Oc2ccc(C(F)(F)F)cc2)c1)NO | HDAC2 | enzyme activity | inhibitor | fluorescence | Ki | 0.105 µM |
| CN(C)c1ncnc2c1ncn2[C@@H]1O[C@H](CO)[C@@H](O)[C@H]1O | ADORA2A | G protein activation | agonist |  | EC50 | 3.2 µM |
| N#C[C@@]12C[C@@H]1[C@@H](n1cnc3c(NCc4cccc(Cl)c4)nc(I)nc31)[C@H](O)[C@@H]2O | HTR2A | ligand displacement |  | radioligand | Ki | 4.9 µM |
| COc1ccccc1CC1CCN(CC(=O)c2cc(C)[nH]c2C)C1 (stereo not drawn) | HTR2A | calcium signal | antagonist |  | IC50 | 13.2 µM |
| N#C[C@@]12C[C@@H]1[C@@H](n1cnc3c(N[C@@H](C4CCC4)C4CC4)nc(I)nc31)[C@H](O)[C@@H]2O | ADORA2A | ligand displacement |  | radioligand | Ki | > 10 µM |
| O=C(NO)c1cncc(OS(=O)(=O)Oc2ccc(C(F)(F)F)cc2)c1 | HDAC2 | enzyme activity | inhibitor | fluorescence | Ki | 1.31 µM |
| Cc1[nH]c2ccccc2c1SCCNC(=O)C1NCCC1C1CC1 (stereo not drawn) | HTR2A | calcium signal | antagonist |  | IC50 | 31.7 µM |
